This is a sample that favours compounds with a hit; in the whole collection about 2.9% have one here.
HSP90 refold inh – HSP90 inhibitors, primary screen, cell lysate, luminescence. Heat shock protein HSP 90 (rabbit reticulocyte lysate; luciferase refolding). Rabbit reticulocyte lysate, luciferase refolding luminescence, 3 h. inhibition, % at 5.6 µM. hit rate 0.91% among 290,000;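 active = inhibition above the screen-wide mean plus 3 SD, computed separately per campaign, cut at about 16% in these data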;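 note: 0% = DMSO wells and 100% = 60 µM geldanamycin wells; inhibitors lower the luminescence because luciferase stays unfolded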
SENP6 block – SENP6 protease inhibitors, primary screen, biochemical, luminescence, uHTS. Sentrin-specific protease 6 (Homo sapiens), Q9GZR1. hit rate 1.8% among 330,000. inhibition, % at 10 µM. Recombinant SENP6 catalytic domain, aminoluciferin luminescence;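 active = inhibition above about 50% at the single tested dose, limit read from the data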;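 note: plate controls were DMSO wells with enzyme for no effect and DMSO wells lacking enzyme for full effect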
Target sequence (Q9GZR1 628-1112 limits assumed): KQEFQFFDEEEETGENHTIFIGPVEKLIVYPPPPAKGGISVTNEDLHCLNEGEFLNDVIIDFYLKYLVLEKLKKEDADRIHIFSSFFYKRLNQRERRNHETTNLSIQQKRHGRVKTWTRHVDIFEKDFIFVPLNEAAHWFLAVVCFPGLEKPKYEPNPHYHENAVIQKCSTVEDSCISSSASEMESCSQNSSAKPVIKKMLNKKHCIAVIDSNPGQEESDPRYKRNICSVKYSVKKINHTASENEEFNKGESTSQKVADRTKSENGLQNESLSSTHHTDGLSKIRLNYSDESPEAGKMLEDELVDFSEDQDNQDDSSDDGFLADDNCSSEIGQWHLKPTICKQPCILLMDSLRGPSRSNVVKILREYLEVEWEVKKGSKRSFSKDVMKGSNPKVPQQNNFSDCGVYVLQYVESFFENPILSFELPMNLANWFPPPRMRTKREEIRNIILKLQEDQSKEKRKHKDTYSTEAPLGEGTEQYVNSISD
SENP8 block-1 – human SENP8 protease inhibitors, primary screen, biochemical, fluorescence, Nedd8 protein substrate, uHTS. AID 602440, 2012. hit rate 0.64% among 360,000. inhibition, % at 20 µM. Sentrin-specific protease 8 (Homo sapiens), Q96LD8. recombinant SENP8; in the data active = inhibition mostly above about 40%, no sharp cut-off; inactive = mostly below about 27%
SENP7 inh – SENP7 protease inhibitors, primary screen, biochemical, luminescence, uHTS | Sentrin-specific protease 7 (Homo sapiens), Q9BQF6 | inhibition, % at 5 µM | hit rate 1.5% among 330,000 | recombinant SENP7, Z-RLRGG-aminoluciferin luminescence, 40 min | AID 434973, 2010;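 active = inhibition above about 50% at the single test dose, limit read from the data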;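 note: plate controls were DMSO with enzyme for no effect and no enzyme buffer wells for full effect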
SENP1 inh – human SENP1 catalytic domain inhibitors, primary screen, biochemical, FRET, uHTS. inhibition, % at 10 µM. hit rate 0.21% among 360,000. Sentrin-specific protease 1 (Homo sapiens), Q9P0U3. recombinant SENP1 catalytic domain, CyPet-SUMO1-YPet FRET cleavage;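 active = inhibition at least 30% at 10 µM, raw YFP signal under a set limit, fluorescence ratio 0.5 to 1.5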;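 note: 0% = enzyme with DMSO and 100% = no enzyme wells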
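Compound: 10 µM single point, 0.5% DMSO; Test system: hSENP1 catalytic domain, recombinant; Timing: 50 min reaction at room temperature; Technique: FRET, CFP and YFP emission; Control set: no-enzyme wells low, DMSO-plus-enzyme wells high control.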
SENP8 block-2 – SENP8 protease inhibitors, primary screen, biochemical, luminescence; purified SENP8, Z-RLRGG-aminoluciferin cleavage; hit rate 1.2% among 330,000; AID 2540, 2010; Sentrin-specific protease 8 (Homo sapiens), Q96LD8; inhibition, % at 10 µM; in the data active = inhibition above about 50%
SENP8 conf – SENP8 protease inhibitors, retest, confirmation, biochemical, luminescence, single concentration; shares compounds with SENP7 inh; Recombinant SENP8, Z-RLRGG-aminoluciferin luminescence, 60 min; inhibition, % at 12.5 µM; hit rate 40% among 6,200;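 active = mean inhibition across replicates above about 50%, limit read from the data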
SENP6 confirm – SENP6 protease inhibitors, confirmation, biochemical, luminescence, single concentration. inhibition, % at 12.5 µM. shares compounds with SENP7 inh. hit rate 58% among 6,200. recombinant SENP6, Z-RLRGG-aminoluciferin luminescence. AID 488915, 2010
SENP7 confirm – SENP7 protease inhibitors, retest, confirmation, biochemical, luminescence, single concentration; shares compounds with SENP7 inh; recombinant SENP7, Z-RLRGG-aminoluciferin luminescence, 40 min; inhibition, % at 12.5 µM; hit rate 69% among 6,200
Casp3 select – caspase-3 protease inhibitors, confirmation, selectivity assay for SENP inhibitor project, biochemical, single concentration. shares compounds with SENP7 inh. purified caspase-3, Z-DEVD-aminoluciferin luminescence, 60 min. inhibition, % at 12.5 µM. hit rate 60% among 6,200;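 active = mean inhibition above about 50%, limit read from the data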;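 note: plate controls were enzyme with DMSO for no effect and wells without caspase-3 for full effect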
Target sequence (P42574 28-227 limits assumed): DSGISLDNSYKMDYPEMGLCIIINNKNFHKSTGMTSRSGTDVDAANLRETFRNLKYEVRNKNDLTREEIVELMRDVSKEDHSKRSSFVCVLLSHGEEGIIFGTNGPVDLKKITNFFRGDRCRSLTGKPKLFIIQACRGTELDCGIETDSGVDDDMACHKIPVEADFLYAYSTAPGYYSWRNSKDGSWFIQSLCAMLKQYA
SENP luc ctr – interferes with luciferase luminescence in SENP counter-screen; Pre-incubated SENP8/Z-RLRGG-aminoluciferin, luciferase luminescence interference; shares compounds with SENP7 inh; AID 488919; hit rate 39% among 6,200; inhibition, % at 12.5 µM;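 active = mean inhibition above about 50% when retested at one dose, limit read from the data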;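 note: plate controls were DMSO wells with completed reaction for no effect and substrate without enzyme for full effect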
An asterisk follows results filed as active; x = no result given.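 Rule for the calls, unless noted: active = mean inhibition above about 50% in the one-dose retest (limit read from the data); inactive = the rest.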

SMILES	HSP90 refold inh	SENP6 block	SENP8 block-1	SENP7 inh	SENP1 inh	SENP8 block-2	SENP8 conf	SENP6 confirm	SENP7 confirm	Casp3 select	SENP luc ctr
O=C(Nc1ccc(OC(F)(F)F)cc1)c1[nH]ncc1[N+](=O)[O-]	1.9	71.5*	1.2	31.6	-0.1	55.8*	70.2*	67.7*	88.0*	58.7*	70.1*
Cc1nc2ccc(NC(=O)c3cc(Cl)ccn3)cc2s1	7.1	73.9*	2.5	68.3*	-31.3	60.5*	10.8	30.2	59.3*	37.3	8.5
CC(C)(C)c1ccc(CC(=O)N2CCC2(C)C(=O)NCCC#N)cc1 (stereo not drawn)	x	x	15.5	x	1.7	x	x	x	x	x	x
O=C(C1CC(c2ccccc2O)=NO1)N1CCCCC1 (stereo not drawn)	1.2	-16.9	3.4	73.6*	1.5	-4.3	-10.8	-6.6	-12.9	7.7	7.3
CC1(C(=O)NS(=O)(=O)c2ccccc2)CCN1C(=O)c1ccc(C2CCCCC2)cc1 (stereo not drawn)	x	x	8.5	x	0.9	x	x	x	x	x	x
CCN(CC)C(=O)C1=C(C)N(Cc2ccc(C(C)(C)C)cc2)C(=O)C(CC(=O)NC2CC2)C1 (stereo not drawn)	x	x	4.8	x	1.9	x	x	x	x	x	x
O=C(CCCC(=O)N/N=C\c1ccccn1)N/N=C\c1ccccn1	0.3	-1.7	5.2	3.6	0.8	-0.9	x	x	x	x	x
CCC(=O)N(CCC(Cc1ccccc1)c1ccco1)Cc1ccco1 (stereo not drawn)	1.5	2.0	-25.0	0.8	-1.5	-12.9	x	x	x	x	x
COc1cc(NC(=O)CSCc2ccccc2)c(C(=O)O)cc1OC	3.8	13.1	3.0	-1.9	-0.4	-0.2	x	x	x	x	x
COc1ccc2oc(=N)c(C(=O)Nc3ccccc3)cc2c1	-1.6	61.8*	-203.3	71.9*	-83.7	44.8	33.7	34.7	69.3*	56.6*	19.5
COc1ccc2[nH]c3c(=O)n(Cc4ccc(C(=O)N5CCC(C(N)=O)CC5)cc4)c(=S)[nH]c3c2c1	-1.1	68.6*	-300.0	56.6*	0.6	66.5*	73.1*	72.0*	87.3*	68.2*	41.1
COc1cc2c(cc1N)-c1ccc(N)cc1C2=O	x	x	-1.9	x	-11.9	x	x	x	x	x	x
Cc1cc(C(=O)Nc2ccc3c(c2)OCCO3)c2ccccc2n1	0.1	-2.1	16.7	1.9	3.4	2.6	x	x	x	x	x
CCOC(=O)Cn1nc(C)n(-c2ccc(C)cc2)c1=O	-1.2	-3.0	5.4	101.1*	-0.1	7.0	2.9	1.4	-1.2	0.4	-1.1
Cc1occc1C(=O)Nc1ccc(Br)cc1F	9.8	56.2*	18.1	44.5	-1.1	14.5	17.5	26.2	73.2*	63.0*	49.1
Cc1nc2ccc(NC(=O)c3ccc(Cl)nc3)cc2s1	5.3	91.7*	2.7	1.4	-7.7	-4.7	1.5	-5.0	-8.6	7.8	-4.6
O=c1[nH][nH]c(=O)c2c1[nH]c(=S)n2Cc1ccccc1	x	x	7.8	x	-0.3	x	x	x	x	x	x
Cc1cc(C(=O)Nc2ccc3c(c2)OCCO3)c(C)o1	2.2	-40.2	13.5	51.3*	1.6	31.9	46.0	47.2	83.7*	81.4*	67.4*
O=C(Nc1cccnc1)c1cc(-c2cccs2)on1	0.1	74.0*	-8.0	83.9*	-3.6	50.6*	16.0	34.0	80.2*	79.0*	-0.8
C[C@H](NC(=O)OC(C)(C)C)C(=O)N/N=C/c1cccc2nccnc12	5.3	8.1	-11.6	3.8	0.6	-5.2	x	x	x	x	x
O=C(NC(=O)c1ccccc1)Nc1ccc(-c2cnco2)cc1	-1.4	-2.2	23.6	39.2	-3.6	-11.0	x	x	x	x	x
O=C(Nc1ccc(NC(=O)C2CC2)nc1)c1ccccn1	10.4	54.8*	2.7	51.7*	1.7	4.5	29.9	34.7	61.4*	69.7*	22.6
C/C(=N\NC(=O)c1cccc2ccccc12)c1cccs1	1.2	-7.5	10.1	-0.1	2.0	1.5	x	x	x	x	x
CC(=O)Oc1ccc(C(=O)Nc2ccc3c(c2)OCCO3)cc1	8.1	49.8	19.1	47.4	0.8	2.3	x	x	x	x	x
Cc1cccc(/C(N)=N/OC(=O)c2ccc3c(c2)OCO3)c1	4.4	97.8*	6.7	99.6*	3.0	96.8*	99.6*	100.5*	103.3*	98.3*	98.6*
SMILES	HSP90 refold inh	SENP6 block	SENP8 block-1	SENP7 inh	SENP1 inh	SENP8 block-2	SENP8 conf	SENP6 confirm	SENP7 confirm	Casp3 select	SENP luc ctr
CC(=O)O/N=C(\N)c1cnn2c(C(F)(F)F)cc(C(F)(F)F)nc12	2.3	-1.3	11.6	-8.1	-1.5	-1.5	x	x	x	x	x
Cc1cc(C(=O)COC(=O)c2ccc(O)cc2O)c(C)n1-c1ccccc1	x	88.7*	-3.5	60.8*	-0.2	84.1*	87.5*	89.2*	96.1*	58.6*	32.3
Cc1n[nH]c(=O)nc1N/N=C/c1ccc(O)c([N+](=O)[O-])c1	-1.1	65.0*	55.3*	64.8*	2.1	36.3	50.2*	38.6	81.9*	77.4*	8.0
COc1ccc(-c2csc(C)n2)cc1	2.6	-33.9	16.3	18.6	2.1	-11.4	x	x	x	x	x
CC(=Nc1ccc(Br)cc1)c1sc2ccccc2c1O	-1.6	79.8*	-52.2	73.3*	-34.9	61.3*	-4.4	7.6	5.1	13.3	6.1
COc1ccc(C(=O)c2coc(-c3ccccc3C(=O)O)c2C(=O)O)cc1	0.1	-12.5	5.2	2.7	0.8	-2.1	x	x	x	x	x
COC/C=C/C1=CC2=CC(=O)C(C)(OC(=O)c3cnc4ccccc4n3)C(=O)C2=CN1CCN1CCOCC1 (stereo not drawn)	x	13.7	26.9	12.2	-72.6	-11.5	x	x	x	x	x

Compound activity: PubChem BioAssay, several laboratories
